According to ChEMBL document CHEMBL3421619, “Nicotinic Acid Adenine Dinucleotide Phosphate Analogues Substituted on the Nicotinic Acid and Adenine Ribosides. Effects on ReceptorMediated Ca²⁺ Release” (J Med Chem, 2015):

Experiments:
[1] = Activation of NAADP receptor in Strongylocentrotus purpuratus egg homogenates assessed as Ca2+ release by Fluo-3 dye based fluorometric assay
Outline: (§1)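 Egg homogenate microsomes from S. purpuratus loaded with Ca2+ in presence of ATP and 3 μM fluo-3; analogue added at a range of concentrations and released Ca2+ read as fluorescence increase (excitation 490 nm, emission 535 nm) on a plate reader; pH 7.2; triplicate; EC50 from concentration–response; fold values relative to NAADP.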

[2] = tested on: Strongylocentrotus purpuratus; test: Displacement of [32P]NAADP from NAADP receptor in Strongylocentrotus purpuratus egg homogenates incubated for 90 mins by liquid scintillation counting method relative to NAADP
Outline: (§2)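 Competition binding in filter plates: S. purpuratus egg homogenate incubated 90 min simultaneously with 0.2 nM [32P]NAADP and seven concentrations of test ligand; filtered, washed, filter-bound radioactivity counted by liquid scintillation; IC50 ± SEM with n; fold values relative to NAADP.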

[3] = Displacement of [32P]NAADP from NAADP receptor in Strongylocentrotus purpuratus egg homogenates incubated for 90 mins by liquid scintillation counting method; outline: as §2
[4] = tested on: Strongylocentrotus purpuratus; test: Desensitization of NAADP receptor in Strongylocentrotus purpuratus egg homogenates assessed as inhibition of NAADP-induced Ca2+ release pre-treated for 7 mins before NAADP addition by Fluo-3 dye based fluorometric assay relative to NAADP
Outline: (§3)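 S. purpuratus egg homogenates pretreated 7 min with varying analogue concentrations, then challenged with saturating NAADP (1 μM); Ca2+ release read by fluo-3 fluorescence (ex 490/em 535 nm); IC50 for inhibition of release from concentration–response, triplicate, reported ± SEM with n; fold values relative to NAADP.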

[5] = Desensitization of NAADP receptor in Strongylocentrotus purpuratus egg homogenates assessed as inhibition of NAADP-induced Ca2+ release pre-treated for 7 mins before NAADP addition by Fluo-3 dye based fluorometric assay; outline: as §3
[6] = tested on: Strongylocentrotus purpuratus; test: Activation of NAADP receptor in Strongylocentrotus purpuratus egg homogenates assessed as Ca2+ release by Fluo-3 dye based fluorometric assay relative to NAADP; outline: as §1
[7] = tested on: Strongylocentrotus purpuratus; test: Ratio of activation of NAADP receptor in Strongylocentrotus purpuratus egg homogenates by Ca2+ release assay to IC50 for NAADP receptor in Strongylocentrotus purpuratus egg homogenates by [32P]NAADP binding assay
[8] = tested on: Strongylocentrotus purpuratus; test: Ratio of activation of NAADP receptor in Strongylocentrotus purpuratus egg homogenates by Ca2+ release assay to IC50 for desensitization of NAADP receptor in Strongylocentrotus purpuratus egg homogenates by Ca2+ release assay
[9] = Activation of NAADP receptor in sea urchin egg homogenates assessed as Ca2+ release; assay type: tissue-based, Echinoidea; outline: as §1

Compound	EC50 [1] [µM]	Ratio IC50 [2]	IC50 [3] [µM]	Ratio EC50 [6]	Ratio [7]	EC50 [9] [µM]	Ratio IC50 [4]	IC50 [5] [µM]	Ratio [8]
Nc1ncnc2c1ncn2[C@@H]1O[C@H](COP(=O)([O-])OP(=O)(O)OC[C@@H]2O[C@H]([n+]3cc(CCCO)cc(C(=O)O)c3)[C@@H](O)[C@H]2O)[C@@H](O)[C@H]1OP(=O)(O)O	4.43	132	0.049	172			260	0.122	
[N-]=[N+]=Nc1nc2c(N)ncnc2n1[C@@H]1O[C@H](COP(=O)([O-])OP(=O)(O)OC[C@@H]2O[C@H]([n+]3cccc(C(=O)O)c3)[C@@H](O)[C@H]2O)[C@@H](O)[C@H]1OP(=O)(O)O	0.0477	1.9	0.0007	1.8			1.3	0.0006	
[N-]=[N+]=Nc1cc(C(=O)O)c[n+]([C@H]2O[C@@H](COP(=O)(O)OP(=O)([O-])OC[C@H]3O[C@@H](n4c(Br)nc5c(N)ncnc54)[C@H](OP(=O)(O)O)[C@@H]3O)[C@H](O)[C@@H]2O)c1	1360	1000	0.372	52800			1220	0.576	
CC(C)(C)OC(=O)NCCCc1cc(C(=O)O)c[n+]([C@H]2O[C@@H](COP(=O)(O)OP(=O)([O-])OC[C@H]3O[C@@H](n4cnc5c(N)ncnc54)[C@H](OP(=O)(O)O)[C@@H]3O)[C@H](O)[C@@H]2O)c1	160	8840	3.27	6200			2000	0.942	
NCCCc1cc(C(=O)O)c[n+]([C@H]2O[C@@H](COP(=O)(O)OP(=O)([O-])OC[C@H]3O[C@@H](n4cnc5c(N)ncnc54)[C@H](OP(=O)(O)O)[C@@H]3O)[C@H](O)[C@@H]2O)c1	> 1000	> 2e+06	> 1000	> 33300			1.43e+06	674	
CC(=O)Nc1cc(C(=O)O)c[n+]([C@H]2O[C@@H](COP(=O)(O)OP(=O)([O-])OC[C@H]3O[C@@H](n4cnc5c(N)ncnc54)[C@H](OP(=O)(O)O)[C@@H]3O)[C@H](O)[C@@H]2O)c1	0.626	40.5	0.015	24.3			45.7	0.0215	
Nc1ncnc2c1ncn2[C@@H]1O[C@H](COP(=O)([O-])OP(=O)(O)OC[C@@H]2O[C@H]([n+]3cc(O)cc(C(=O)O)c3)[C@@H](O)[C@H]2O)[C@@H](O)[C@H]1OP(=O)(O)O	1.93	51	0.0189	74.9			49.1	0.0231	
Nc1ncnc2c1ncn2[C@@H]1O[C@H](COP(=O)(O)OP(=O)(O)OC[C@@H]2O[C@H]([n+]3cccc(C(=O)[O-])c3)[C@@H](O)[C@H]2O)[C@@H](O)[C@H]1OP(=O)(O)O [NICOTINIC ACID ADENINE DINUCLEOTIDE PHOSPHATE]	0.0258		0.00037			0.02		0.00047	

Further lines, with some results ahead:

EC50 [1] [µM]	Ratio IC50 [2]	IC50 [3] [µM]	Ratio EC50 [6]	Ratio [7]	EC50 [9] [µM]	Compound	Ratio IC50 [4]	IC50 [5] [µM]	Ratio [8]
0.151	18.4	0.0068	5.9	100		CSc1cc(C(=O)O)c[n+]([C@H]2O[C@@H](COP(=O)(O)OP(=O)([O-])OC[C@H]3O[C@@H](n4cnc5c(N)ncnc54)[C@H](OP(=O)(O)O)[C@@H]3O)[C@H](O)[C@@H]2O)c1	8.9	0.0042	100
0.709	42.4	0.0157	27.5			Nc1ncnc2c1nc(Br)n2[C@@H]1O[C@H](COP(=O)([O-])OP(=O)(O)OC[C@@H]2O[C@H]([n+]3cccc(C(=O)O)c3)[C@@H](O)[C@H]2O)[C@@H](O)[C@H]1OP(=O)(O)O	32.6	0.0153	
30.7	152	0.0563	1190			[N-]=[N+]=NCCCc1cc(C(=O)O)c[n+]([C@H]2O[C@@H](COP(=O)(O)OP(=O)([O-])OC[C@H]3O[C@@H](n4cnc5c(N)ncnc54)[C@H](OP(=O)(O)O)[C@@H]3O)[C@H](O)[C@@H]2O)c1	97	0.0456	
41.7	4880	1.8	1620			CC(=O)NCCCc1cc(C(=O)O)c[n+]([C@H]2O[C@@H](COP(=O)(O)OP(=O)([O-])OC[C@H]3O[C@@H](n4cnc5c(N)ncnc54)[C@H](OP(=O)(O)O)[C@@H]3O)[C@H](O)[C@@H]2O)c1	2620	1.23	
